Reference: ChEMBL document CHEMBL1137085, “Recognition of privileged structures by G-protein coupled receptors” (J Med Chem, 2004)

Columns and labels:
[1] = target: T1, Melanocortin receptor 4 (Homo sapiens, UniProt P32245); experiment: Inhibition against human melanocortin-4 (MC4) receptor
Outline: (§1)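 BHK570 cells stably transfected with MC4 cDNA, with clones selected in G418/MTX medium. Membranes were homogenised in 20 mM Hepes pH 7.1, 5 mM MgCl2 and bacitracin. 10 μg membranes were incubated with 80 pM 125-labelled NDP-α-MSH and varying test concentrations in 25 mM HEPES pH 7.0 buffer (CaCl2, MgSO4, EGTA, tween 20, 0.1% HSA) for 2 h at 25 °C. Samples were filtered and washed with ice-cold saline, then counted; IC50 was determined.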

[2] = target: T2, Type-1 angiotensin II receptor (Homo sapiens, UniProt P30556); experiment: Inhibition against human angiotensin II receptor, type 1 (AG2-R)
T2 sequence (P30556 whole entry): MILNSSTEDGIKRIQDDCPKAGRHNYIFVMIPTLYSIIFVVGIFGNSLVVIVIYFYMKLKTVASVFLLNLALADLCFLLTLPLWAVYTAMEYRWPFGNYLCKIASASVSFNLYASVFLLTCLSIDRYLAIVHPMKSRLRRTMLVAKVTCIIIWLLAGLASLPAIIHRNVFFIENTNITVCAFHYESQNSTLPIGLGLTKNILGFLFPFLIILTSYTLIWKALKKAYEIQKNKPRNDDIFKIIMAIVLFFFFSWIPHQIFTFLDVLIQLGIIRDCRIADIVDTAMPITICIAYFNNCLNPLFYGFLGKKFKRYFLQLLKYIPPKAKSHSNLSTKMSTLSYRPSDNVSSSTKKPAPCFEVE
Outline: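 Competition binding assay with saralasin as tracer, run externally by a contract lab following a published method. IC50 values were derived from tracer displacement.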

[3] = target: Growth hormone secretagogue receptor type 1 (Sus scrofa, UniProt Q95254); experiment: Inhibition against pig growth hormone secretagogue (GHS) receptor
[4] = target: T3, Growth hormone secretagogue receptor type 1 (Homo sapiens, UniProt Q92847); experiment: Inhibition against human growth hormone secretagogue (GHS) receptor
Outline: (§2)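 Competition binding assay with ghrelin as tracer, run as previously described. IC50 values were derived from tracer displacement.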

[5] = target: 5-hydroxytryptamine receptor 6 (Homo sapiens, UniProt P50406); experiment: Inhibition against human 5-hydroxytryptamine 6 receptor
[6] = target: T1, Melanocortin receptor 4; experiment: Inhibition against human melanocortin-4 (MC4) receptor; No binding detected; outline: as §1
[7] = target: T3, Growth hormone secretagogue receptor type 1; experiment: Inhibition against human growth hormone secretagogue (GHS) receptor; No binding detected; outline: as §2

T3 sequence (Q92847 whole entry): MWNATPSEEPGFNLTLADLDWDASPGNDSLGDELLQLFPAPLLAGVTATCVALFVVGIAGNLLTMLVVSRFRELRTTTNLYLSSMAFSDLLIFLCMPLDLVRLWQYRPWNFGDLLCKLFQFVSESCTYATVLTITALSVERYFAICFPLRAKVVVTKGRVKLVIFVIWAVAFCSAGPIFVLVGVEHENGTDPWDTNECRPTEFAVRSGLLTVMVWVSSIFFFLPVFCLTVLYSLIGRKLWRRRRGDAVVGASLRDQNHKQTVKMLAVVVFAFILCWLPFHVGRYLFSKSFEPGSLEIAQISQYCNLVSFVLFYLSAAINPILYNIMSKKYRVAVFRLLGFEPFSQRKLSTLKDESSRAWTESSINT
T1 sequence (P32245 whole entry): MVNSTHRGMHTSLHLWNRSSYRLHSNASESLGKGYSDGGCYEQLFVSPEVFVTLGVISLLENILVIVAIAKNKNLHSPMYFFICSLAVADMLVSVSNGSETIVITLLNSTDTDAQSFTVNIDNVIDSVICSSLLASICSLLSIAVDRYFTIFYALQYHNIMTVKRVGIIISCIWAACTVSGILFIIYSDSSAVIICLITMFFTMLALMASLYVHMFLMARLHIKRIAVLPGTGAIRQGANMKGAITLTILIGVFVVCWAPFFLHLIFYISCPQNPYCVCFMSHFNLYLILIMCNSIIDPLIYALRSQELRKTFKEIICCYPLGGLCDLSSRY
Sequence of 5-hydroxytryptamine receptor 6 (P50406 whole entry): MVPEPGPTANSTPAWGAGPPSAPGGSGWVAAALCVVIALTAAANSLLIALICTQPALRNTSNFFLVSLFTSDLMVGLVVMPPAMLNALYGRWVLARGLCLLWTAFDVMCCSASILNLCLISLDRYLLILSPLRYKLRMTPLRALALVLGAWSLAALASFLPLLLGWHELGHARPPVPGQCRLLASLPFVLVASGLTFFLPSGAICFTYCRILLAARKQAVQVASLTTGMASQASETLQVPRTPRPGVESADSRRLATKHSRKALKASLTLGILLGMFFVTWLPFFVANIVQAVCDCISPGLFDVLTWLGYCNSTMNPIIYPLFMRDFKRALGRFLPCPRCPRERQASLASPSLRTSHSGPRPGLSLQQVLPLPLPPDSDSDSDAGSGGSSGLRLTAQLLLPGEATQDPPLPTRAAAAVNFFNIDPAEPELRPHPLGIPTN
Sequence of Growth hormone secretagogue receptor type 1 (Sus scrofa, UniProt Q95254) (Q95254 whole entry): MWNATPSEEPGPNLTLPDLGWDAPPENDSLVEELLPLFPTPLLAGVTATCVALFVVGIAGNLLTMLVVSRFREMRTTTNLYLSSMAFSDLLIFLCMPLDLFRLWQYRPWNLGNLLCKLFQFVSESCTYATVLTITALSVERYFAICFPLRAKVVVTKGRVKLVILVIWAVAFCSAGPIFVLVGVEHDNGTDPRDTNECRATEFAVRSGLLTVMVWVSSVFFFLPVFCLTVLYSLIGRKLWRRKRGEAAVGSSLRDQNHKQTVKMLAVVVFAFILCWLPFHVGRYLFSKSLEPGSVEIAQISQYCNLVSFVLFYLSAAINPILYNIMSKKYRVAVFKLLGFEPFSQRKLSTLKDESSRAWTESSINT

Cc1ccc2[nH]c(-c3ccc(Br)cc3)c(CCCCCNC3CCCCC3)c2c1
IC50 [1]: 612 nM

CC(C)(N)CC(=O)N[C@@H]1CCc2ccccc2N(Cc2ccc(-c3ccccc3-c3nnn[nH]3)cc2)C1=O
IC50 [2]: 3.6 µM
IC50 [3]: 63 nM
IC50 [4]: 2800 nM

CS(=O)(=O)N1CC2(CCN(C(=O)[C@@H](Cc3ccc(Cl)cc3)NC(=O)C3Cc4ccccc4CN3)CC2)c2ccccc21 (some centres undefined)
IC50 [4]: 190 nM
IC50 [1]: 100 nM

CN(C)CCCc1c(-c2cccc(Br)c2)[nH]c2ccccc12
IC50 [5]: 0.7 nM

CC(C)(N)C(=O)N[C@H](COCc1ccccc1)C(=O)N1CCC2(CC1)CN(S(C)(=O)=O)c1ccccc12 [IBUTAMOREN]
IC50 [6]: Not Active

CCCCc1nc(Cl)c(CO)n1Cc1ccc(-c2ccccc2-c2nnn[nH]2)cc1 [LOSARTAN]
IC50 [7]: Not Active
